# Screening data from PubChem.
# G6PDH CS: inhibits Leuconostoc G6PDH, flagging false hits in G6PDH-based assays; Purified L. mesenteroides G6PDH, diaphorase/resazurin coupled fluorescence, 45 min; 200,000 compounds, 0.12% hits; inhibition, % at 5 µM; AID 1020; in the data active = inhibition above about 50%
# Diaphorase act: diaphorase activation or chemical reduction counter-screen; Diaphorase/resazurin coupled assay, resorufin fluorescence, 16 min; active compounds read high; 1 = vehicle wells, 0 = NADH-free wells; activation factor at 20 µM; 190,000 compounds, 0.005% hits; AID 1229;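 active = diaphorase activity raised at least twofold by the compound at 20 µM; inactive = activation factor below 2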
#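 System – purified diaphorase enzyme from Clostridium kluyveri · Input – enzyme 0.07 U/mL final · Also added – final NADH 0.114 mM, resazurin 0.1 mM · Measured by – fluorescence of resorufin, 544 nm excitation, 590 nm emission · Timing – 16 min enzyme reaction, ambient temperature · Measure – resorufin increase flagging diaphorase activators or reducers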
# FLuc inh counter: Photinus pyralis luciferase inhibition counter-screen; P08659; ATPLite firefly luciferase biochemical luminescence, 10 min; inhibition, % at 10 µM; 200,000 compounds, 1.5% hits; AID 1006;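 active = inhibition above about 50% when tested at 10 µM, limit read from the data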
# Target sequence (P08659 whole entry, looked up): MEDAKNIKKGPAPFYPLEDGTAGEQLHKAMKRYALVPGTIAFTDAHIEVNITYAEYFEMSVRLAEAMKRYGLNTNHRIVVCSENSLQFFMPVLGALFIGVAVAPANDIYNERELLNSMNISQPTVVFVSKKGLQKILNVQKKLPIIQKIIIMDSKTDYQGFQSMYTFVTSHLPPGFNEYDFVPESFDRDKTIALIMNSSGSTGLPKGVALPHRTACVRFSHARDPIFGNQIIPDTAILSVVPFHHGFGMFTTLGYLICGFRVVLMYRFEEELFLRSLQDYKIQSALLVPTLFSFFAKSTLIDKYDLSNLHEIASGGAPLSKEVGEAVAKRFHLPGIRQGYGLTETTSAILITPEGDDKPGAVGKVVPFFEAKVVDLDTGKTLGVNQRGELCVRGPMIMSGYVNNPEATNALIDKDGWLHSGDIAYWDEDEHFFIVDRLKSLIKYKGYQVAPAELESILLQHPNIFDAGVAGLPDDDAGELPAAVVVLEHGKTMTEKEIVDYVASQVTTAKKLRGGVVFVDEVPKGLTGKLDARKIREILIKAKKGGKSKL
# Diaph inh CS: diaphorase inhibition or chemical oxidation counter-screen; diaphorase resazurin-to-resorufin fluorescence, NADH, 16 min; bacterial (C. kluyveri) enzyme, not human; inhibition, % at 20 µM; 190,000 compounds, 0.69% hits; AID 1217;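 active = primary screen inhibition at 20 µM above a set limit, cut at about 50% in these data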;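 also: plate controls were DMSO with full reaction for no effect and wells lacking NADH for full effect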
#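 Assay system: diaphorase enzyme from Clostridium kluyveri. Quantity: enzyme working solution with 0.14 U/mL diaphorase. Schedule: reaction incubation of 16 min at room temperature. Technique: resorufin fluorescence, excitation 544 nm, emission 590 nm. Controls: No-NADH positive control and DMSO neutral control.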
# FLuc stim CS: affects firefly luciferase, flagging false hits in luciferase stimulation screens; ATPlite luciferase biochemical, luminescence, 10 min; 0 = ATP-free wells, 1 = DMSO control; activation factor at 10 µM; 200,000 tested, under 10 active; AID 1027;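 active = luciferase activation factor, scaled between plate controls, of at least 2 with compound at 10 µM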
#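 assay system = Luciferase/luciferin detection reagent, cell-free biochemical luciferase assay | also added = ATP substrate | times = 10 min post-reagent at room temperature | measured by = luminescence from luciferase reaction | measure = luciferase activation, seen as luminescence increase over controls | benchmarks = low control with PBS replacing ATP, high control enzyme plus ATP without compound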
# Active calls of the source: *. This is a sample that favours compounds with a hit; in the whole collection about 2.3% have one here.
SMILES,G6PDH CS,Diaphorase act,FLuc inh counter,Diaph inh CS,FLuc stim CS
Clc1ccc2c(c1)C1OCCC1C(c1ccco1)N2 (configuration not stated),2.1,0.9,54.4*,8.5,0.5
O=C(Nc1ccc2c(c1)CCC2)c1ccccc1,13.0,0.9,62.2*,10.0,0.4
COc1cc2cc(CN(CCc3cccc(C)c3)C(=S)NCCCN3CCOCC3)c(=O)[nH]c2cc1OC,2.5,0.9,-1.2,7.4,1
O=C(CCN1CCN(c2ccccc2F)CC1)Nc1ccc2c(c1)OCO2,9.4,1,-8.0,3.1,1.1
Cc1ccc(NC(=O)C2CCN(S(=O)(=O)c3c(C)n[nH]c3C)CC2)nc1,16.8,0.9,-3.5,13.2,1
COc1cccc(C2=Nc3cccc4cccc(c34)N2)c1,-11.6,0.8,7.8,16.4,0.9
Cc1cc(C)c2cc(CN(Cc3ccco3)C(=S)NCC3CCCO3)c(=O)[nH]c2c1 (configuration not stated),15.9,0.8,-5.5,16.2,1.1
CC(=O)NCCc1ccc(S(=O)(=O)Nc2cccnc2)cc1,-10.3,0.9,-4.3,8.2,1
C/C(=N\OC(=O)c1ccc(Br)cc1)c1ccccn1,-0.1,0.9,79.7*,8.8,0.2
O=C(/C=C/c1ccnc2ccccc12)c1cccs1,17.7,0.9,96.3*,7.3,0
O=C(Nc1cccc(O)c1)c1cc(-c2ccco2)on1,12.4,0.9,75.5*,9.2,0.2
O=C(Nc1nc(-c2nc3ccccc3s2)cs1)c1ccco1,1.0,1.2,2.5,-20.8,1
O=C(CSc1nc(-c2ccc(F)cc2)nc2c1Cc1ccccc1O2)Nc1cccc(C(=O)O)c1,-4.6,0.4,2.1,61.3*,1
COc1ccc(-c2nc(-c3ccccn3)no2)cc1,17.1,0.9,97.5*,12.5,0
C/C(=N\NC(=O)c1csc(C)c1C)c1ccco1,-2.2,0.9,78.9*,9.4,0.2
CC(=O)c1sc(NC(=O)c2ccc(F)c(F)c2)nc1C,3.8,1,9.6,3.6,0.9
Clc1ccc(-c2nc(-c3ccccn3)no2)cc1Cl,0.2,1.1,87.9*,-12.2,0.1
CC1=NN(c2ccccc2)C(=O)/C1=C\c1cc(C)n(-c2ccccc2)c1C,-20.4,0.8,62.7*,20.5,0.4
COc1ccc(-n2c(N)c(C(=O)NCc3ccco3)c3nc4ccccc4nc32)cc1,0.9,0.5,-3.8,53.6*,1
CCC(C)n1c(=S)[nH]c2c(sc3ccc([N+](=O)[O-])cc32)c1=O (configuration not stated),-7.9,0.4,-13.9,62.4*,1.1
O=c1c2c(nc3cc(-c4ccc(Cl)cc4)[nH]n13)CCS2,5.6,0.8,59.8*,16.7,0.4
CCOc1cc(N2CCOCC2)c(OCC)cc1NC(=O)CN1C(=O)C2C3C=CC(C3)C2C1=O (configuration not stated),-1.6,0.9,-1.5,10.2,1
COc1ccccc1N1CCN(C(=O)CCCN2C(=O)c3cccc4cccc(c34)C2=O)CC1,-51.1,0.9,4.0,11.5,1
Cc1cc(C)n(-c2cccc(F)n2)n1,0.9,1,2.2,-4.3,1
CCN(C(=O)COC(=O)c1cc(-c2ccc3cc(OC)ccc3c2)nc2ccccc12)C1CCS(=O)(=O)C1 (configuration not stated),-16.6,0.9,76.0*,10.1,0.2
SMILES,G6PDH CS,Diaphorase act,FLuc inh counter,Diaph inh CS,FLuc stim CS
C=CCN(CC=C)c1cnn(-c2nc3ccccc3[nH]2)c(=O)c1Cl,11.4,0.9,51.4*,10.7,0.5
Cc1c(NS(=O)(=O)c2ccc(NCCN3CCOCC3)c([N+](=O)[O-])c2)c(=O)n(-c2ccccc2)n1C,5.9,1,0.0,-1.5,1
O=C(CSc1ccc(-c2ccccn2)nn1)c1ccc(F)cc1,-2.8,0.4,-6.2,58.1*,1.1
Brc1ccc(-c2nc(-c3ccncc3)no2)o1,9.6,1,5.9,4.7,0.9
Cc1ccc(C)c(SCc2noc(C(=O)NCC3CCCO3)c2C(=O)O)c1 (configuration not stated),1.8,0.9,-7.7,7.7,1.1
Cc1ccccc1C(=O)Nc1ccc(C(=O)N/N=C/c2ccncc2)cc1,13.9,0.8,1.8,15.3,1
Cc1ccc(-n2c(O)c(C=Nc3ccccc3-c3n[nH]c(=S)[nH]c3=O)c3ccccc3c2=O)c(C)c1,-0.9,0.3,-3.4,72.2*,1
Cc1ccsc1/C=C/c1ccc2ccccc2n1,9.3,0.9,38.6,5.2,0.6
O=C(COC(=O)c1cnc(Cl)c(Cl)c1)Nc1ccc(S(=O)(=O)N2CCCC2)cc1,-2.6,0.8,-3.7,20.9,1
Cc1cc(O)ccc1Nc1nc(-c2sc(N)nc2C)cs1,11.6,0.9,1.7,12.5,1
CCNc1nc(N)nc(-c2cc(Cl)ccc2O)n1,-4.1,0.9,62.8*,13.8,0.4
CCOc1ccc(/C=C/C(=O)CCC(=O)O)cc1,12.0,0.9,6.7,8.8,0.9
O=C(NC(=S)N1CCCCCC1)c1ccc(Cl)cc1Cl,14.0,0.8,-5.9,23.3,1.1
O=C(Nc1ccon1)c1cccc(S(=O)(=O)N2CCCCC2)c1,18.1,0.8,-8.9,20.2,1.1
CCOc1ccc(NC(=O)c2ccco2)cc1,7.3,0.8,76.0*,16.2,0.2
O=C(N/N=C/c1ccccc1O)c1cccc(C(F)(F)F)c1,-12.1,0.9,-2.0,6.9,1
CCn1c(COc2cc(C)ccc2C(C)C)nnc1SCC(=O)Nc1nccs1,7.4,1,-3.3,-4.5,1
Cc1cc(=O)n2ccsc2n1,20.3,0.9,-7.9,9.5,1.1
Cn1cccc1C(=O)C(=O)Nc1ccccc1,0.0,1,52.5*,4.4,0.5
COc1ccc2cc(C(c3nnnn3C3CCCC3)N3CCc4ccccc4C3)c(=O)[nH]c2c1 (configuration not stated),16.9,0.4,-7.0,55.7*,1.1
O=C(Nc1nncs1)C1COc2ccccc2O1 (configuration not stated),-3.0,0.8,-1.0,15.6,1
CCOC(=O)N=Nc1c2ccccc2c2nc3no[nH]c3nc12,55.1*,0.8,-5.7,20.1,1.1
CN(c1ccc(OCC(=O)OCC(=O)NCc2ccco2)cc1)S(=O)(=O)c1ccc2ccccc2c1,3.4,0.8,-7.8,23.3,1.1
